Data taken from ChEMBL document CHEMBL5661979, “Pharmacological inhibition of BMK1 suppresses tumor growth through promyelocytic leukemia protein” (Cancer Cell, 2010).

Legend:
[1] = target: RPS6KA1/RPS6KA2/RPS6KA3 (Homo sapiens, UniProt P51812+Q15349+Q15418); assay: Inhibition of RSK1/2/3 in human HeLa cells lysate at 50 uM pre incubated for 15 mins followed by ATP acyl phosphate probe addition and measured after 10 mins by LC-MS/MS analysis relative to control; format: subcellular; details: time 25.0 min
[2] = Toxicity in C57Bl/6 mouse assessed as effect on albumin level at 50 mg/kg, ip for 14 days (reference value: 3 g/dl); format: organism-based; details: in vivo, 336 h, time 14 day
[3] = target: Calcium/calmodulin-dependent protein kinase type II subunit gamma (Homo sapiens, UniProt Q13555); assay: Inhibition of CAMK2g in human HeLa cells lysate at 50 uM pre incubated for 15 mins followed by ATP acyl phosphate probe addition and measured after 10 mins by LC-MS/MS analysis relative to control; format: subcellular; details: time 25.0 min
Procedure, shortened: (§1)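 KiNativ-type profiling in HeLa lysate (5 mg/mL total protein). Lysate preincubated 15 min with inhibitor at 50, 10, 2, 0.8 or 0 μM, then ATP or ADP acylphosphate probe added (5 μM final) for 10 min. Reaction stopped with urea and analysed by targeted MS, using up to four fragment ions per kinase peptide-probe conjugate. % inhibition calculated against untreated lysate. Duplicate reactions.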

[4] = target: Dual specificity mitogen-activated protein kinase kinase 1 (Homo sapiens, UniProt Q02750); assay: Inhibition of MAP2K1 in human HeLa cells lysate pre incubated for 15 mins followed by ADP acyl phosphate probe addition and measured after 10 mins by LC-MS/MS analysis; format: subcellular
[5] = target: T1, Mitogen-activated protein kinase kinase kinase 7 (Homo sapiens) (UniProt O43318); assay: Inhibition of TAK1 in human HeLa cells lysate at 10 uM pre incubated for 15 mins followed by ATP acyl phosphate probe addition and measured after 10 mins by LC-MS/MS analysis relative to control; format: subcellular; details: time 25.0 min
T1 sequence (whole entry): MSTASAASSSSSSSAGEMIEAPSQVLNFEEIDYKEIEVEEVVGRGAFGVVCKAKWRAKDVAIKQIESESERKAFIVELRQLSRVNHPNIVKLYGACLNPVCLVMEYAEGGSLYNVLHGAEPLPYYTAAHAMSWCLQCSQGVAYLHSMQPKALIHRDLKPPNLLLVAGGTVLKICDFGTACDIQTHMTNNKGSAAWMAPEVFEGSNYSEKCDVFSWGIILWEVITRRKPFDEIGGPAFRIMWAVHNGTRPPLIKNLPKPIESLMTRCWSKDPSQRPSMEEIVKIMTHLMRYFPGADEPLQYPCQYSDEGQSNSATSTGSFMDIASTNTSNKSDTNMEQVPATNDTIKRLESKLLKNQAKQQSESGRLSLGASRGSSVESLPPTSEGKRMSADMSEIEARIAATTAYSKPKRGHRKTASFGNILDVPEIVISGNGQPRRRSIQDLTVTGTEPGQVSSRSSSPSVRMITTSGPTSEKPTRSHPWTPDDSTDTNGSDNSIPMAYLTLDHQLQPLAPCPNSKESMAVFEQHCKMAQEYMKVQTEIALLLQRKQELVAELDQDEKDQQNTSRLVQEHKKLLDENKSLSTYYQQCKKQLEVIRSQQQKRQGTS

[6] = target: T2, Phosphatidylinositol 5-phosphate 4-kinase type-2 alpha (Homo sapiens) (UniProt P48426); assay: Inhibition of PIP5K2A LIP site in human HeLa cells lysate at 10 uM pre incubated for 15 mins followed by ADP acyl phosphate probe addition and measured after 10 mins by LC-MS/MS analysis relative to control; format: subcellular; details: time 25.0 min
T2 sequence (whole entry): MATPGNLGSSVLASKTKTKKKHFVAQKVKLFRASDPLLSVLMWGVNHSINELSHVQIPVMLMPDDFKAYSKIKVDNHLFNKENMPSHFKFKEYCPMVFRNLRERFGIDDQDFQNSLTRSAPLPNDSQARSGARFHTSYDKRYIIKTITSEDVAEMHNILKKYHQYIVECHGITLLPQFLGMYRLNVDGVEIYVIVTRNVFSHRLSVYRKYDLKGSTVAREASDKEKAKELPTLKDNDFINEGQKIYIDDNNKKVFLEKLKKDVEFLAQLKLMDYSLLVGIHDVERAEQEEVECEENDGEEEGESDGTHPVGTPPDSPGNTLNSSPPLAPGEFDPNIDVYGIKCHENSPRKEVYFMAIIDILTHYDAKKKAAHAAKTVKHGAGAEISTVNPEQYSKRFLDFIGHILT

[7] = target: Cyclin-dependent kinase 2 (Homo sapiens, UniProt P24941); assay: Inhibition of CDK2 K2 site in human HeLa cells lysate at 10 uM pre incubated for 15 mins followed by ADP acyl phosphate probe addition and measured after 10 mins by LC-MS/MS analysis relative to control; format: subcellular; details: time 25.0 min
Procedure, shortened: (§2)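 KiNativ profiling in HeLa lysate (5 mg/mL total protein). Lysate incubated 15 min with inhibitor at 50, 10, 2, 0.8 or 0 μM. ATP or ADP acylphosphate probe then added (5 μM final) and reacted 10 min. Reaction stopped with urea and analysed by targeted MS, using up to four fragment ions per kinase peptide-probe conjugate. % inhibition taken against untreated lysate. Run in duplicate.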

[8] = target: Cyclin-dependent kinase 10 (Homo sapiens, UniProt Q15131); assay: Inhibition of CDK10 in human HeLa cells lysate at 50 uM pre incubated for 15 mins followed by ATP acyl phosphate probe addition and measured after 10 mins by LC-MS/MS analysis relative to control; format: subcellular; details: time 25.0 min; procedure, shortened: as §2
[9] = target: Tyrosine-protein kinase receptor UFO (Homo sapiens) (UniProt P30530); assay: Inhibition of AXL in human HeLa cells lysate at 10 uM pre incubated for 15 mins followed by ADP acyl phosphate probe addition and measured after 10 mins by LC-MS/MS analysis relative to control; format: subcellular; details: time 25.0 min; procedure, shortened: as §1
[10] = target: T3, Dual specificity mitogen-activated protein kinase kinase 7 (Homo sapiens) (UniProt O14733); assay: Inhibition of MAP2K7 in human HeLa cells lysate at 2 uM pre incubated for 15 mins followed by ADP acyl phosphate probe addition and measured after 10 mins by LC-MS/MS analysis relative to control; format: subcellular; details: time 25.0 min
T3 sequence (whole entry): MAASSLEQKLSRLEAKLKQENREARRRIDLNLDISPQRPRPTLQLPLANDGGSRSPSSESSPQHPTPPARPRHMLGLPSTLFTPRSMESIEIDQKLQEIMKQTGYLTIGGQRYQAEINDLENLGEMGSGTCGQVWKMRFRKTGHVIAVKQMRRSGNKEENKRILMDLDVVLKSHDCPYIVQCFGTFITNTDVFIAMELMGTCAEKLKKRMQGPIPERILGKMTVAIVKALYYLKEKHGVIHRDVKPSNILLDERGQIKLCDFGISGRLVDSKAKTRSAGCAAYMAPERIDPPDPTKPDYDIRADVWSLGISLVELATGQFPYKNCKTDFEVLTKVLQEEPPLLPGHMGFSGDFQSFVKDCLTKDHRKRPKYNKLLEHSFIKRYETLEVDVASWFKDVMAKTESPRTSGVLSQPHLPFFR

[11] = target: Cyclin-dependent kinase 9 (Homo sapiens, UniProt P50750); assay: Inhibition of CDK9 in human HeLa cells lysate at 2 uM pre incubated for 15 mins followed by ADP acyl phosphate probe addition and measured after 10 mins by LC-MS/MS analysis relative to control; format: subcellular; details: time 25.0 min; procedure, shortened: as §2
Chain of Cyclin-dependent kinase 9 (P50750 whole entry): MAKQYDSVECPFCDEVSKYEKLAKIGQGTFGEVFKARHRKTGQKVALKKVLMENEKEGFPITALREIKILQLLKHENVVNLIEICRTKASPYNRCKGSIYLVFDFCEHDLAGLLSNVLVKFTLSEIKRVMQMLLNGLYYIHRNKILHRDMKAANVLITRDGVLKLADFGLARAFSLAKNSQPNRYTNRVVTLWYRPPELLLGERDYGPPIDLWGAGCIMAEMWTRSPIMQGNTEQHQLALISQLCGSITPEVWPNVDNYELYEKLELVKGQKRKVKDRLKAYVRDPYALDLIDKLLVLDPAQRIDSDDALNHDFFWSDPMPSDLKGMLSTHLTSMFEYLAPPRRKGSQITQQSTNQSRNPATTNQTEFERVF

Chain of RPS6KA1/RPS6KA2/RPS6KA3 (P51812 whole entry, looked up): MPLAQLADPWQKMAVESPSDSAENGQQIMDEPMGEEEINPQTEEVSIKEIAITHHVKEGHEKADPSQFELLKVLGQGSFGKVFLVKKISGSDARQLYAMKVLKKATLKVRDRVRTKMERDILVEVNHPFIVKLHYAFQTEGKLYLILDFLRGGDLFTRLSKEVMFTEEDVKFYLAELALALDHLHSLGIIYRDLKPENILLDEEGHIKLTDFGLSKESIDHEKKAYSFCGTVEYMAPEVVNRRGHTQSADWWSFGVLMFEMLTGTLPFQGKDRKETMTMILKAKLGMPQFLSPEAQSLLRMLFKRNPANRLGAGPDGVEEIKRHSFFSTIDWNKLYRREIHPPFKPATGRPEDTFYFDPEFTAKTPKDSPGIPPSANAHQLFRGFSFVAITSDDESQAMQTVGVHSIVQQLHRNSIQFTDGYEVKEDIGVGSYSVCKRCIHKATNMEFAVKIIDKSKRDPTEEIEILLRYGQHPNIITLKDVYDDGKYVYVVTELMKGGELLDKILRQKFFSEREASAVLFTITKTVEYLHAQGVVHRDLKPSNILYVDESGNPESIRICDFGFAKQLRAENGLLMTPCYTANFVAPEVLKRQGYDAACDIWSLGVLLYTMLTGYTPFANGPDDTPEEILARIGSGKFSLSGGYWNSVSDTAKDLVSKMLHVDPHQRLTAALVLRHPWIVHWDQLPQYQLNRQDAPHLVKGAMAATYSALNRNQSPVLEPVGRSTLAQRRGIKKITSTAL
Chain of RPS6KA1/RPS6KA2/RPS6KA3 (Q15349 whole entry, looked up): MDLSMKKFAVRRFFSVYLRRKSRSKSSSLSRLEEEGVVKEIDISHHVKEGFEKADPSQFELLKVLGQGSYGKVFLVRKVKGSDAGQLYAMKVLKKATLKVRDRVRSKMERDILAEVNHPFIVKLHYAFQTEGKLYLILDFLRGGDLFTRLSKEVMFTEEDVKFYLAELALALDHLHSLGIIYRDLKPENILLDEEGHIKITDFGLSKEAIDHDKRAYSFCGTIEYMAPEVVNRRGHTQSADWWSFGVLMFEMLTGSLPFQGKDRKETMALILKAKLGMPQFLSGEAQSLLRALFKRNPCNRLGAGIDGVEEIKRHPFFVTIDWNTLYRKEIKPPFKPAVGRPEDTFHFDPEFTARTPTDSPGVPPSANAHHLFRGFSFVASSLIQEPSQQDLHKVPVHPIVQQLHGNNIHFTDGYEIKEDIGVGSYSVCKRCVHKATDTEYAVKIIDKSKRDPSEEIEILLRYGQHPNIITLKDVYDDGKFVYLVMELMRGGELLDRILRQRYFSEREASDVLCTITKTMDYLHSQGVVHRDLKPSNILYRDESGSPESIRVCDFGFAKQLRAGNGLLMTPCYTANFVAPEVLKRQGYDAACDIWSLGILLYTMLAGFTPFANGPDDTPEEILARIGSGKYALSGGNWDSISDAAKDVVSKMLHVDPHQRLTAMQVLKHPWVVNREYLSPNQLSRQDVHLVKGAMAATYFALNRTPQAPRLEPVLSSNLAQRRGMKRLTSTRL
Chain of RPS6KA1/RPS6KA2/RPS6KA3 (Q15418 whole entry, looked up): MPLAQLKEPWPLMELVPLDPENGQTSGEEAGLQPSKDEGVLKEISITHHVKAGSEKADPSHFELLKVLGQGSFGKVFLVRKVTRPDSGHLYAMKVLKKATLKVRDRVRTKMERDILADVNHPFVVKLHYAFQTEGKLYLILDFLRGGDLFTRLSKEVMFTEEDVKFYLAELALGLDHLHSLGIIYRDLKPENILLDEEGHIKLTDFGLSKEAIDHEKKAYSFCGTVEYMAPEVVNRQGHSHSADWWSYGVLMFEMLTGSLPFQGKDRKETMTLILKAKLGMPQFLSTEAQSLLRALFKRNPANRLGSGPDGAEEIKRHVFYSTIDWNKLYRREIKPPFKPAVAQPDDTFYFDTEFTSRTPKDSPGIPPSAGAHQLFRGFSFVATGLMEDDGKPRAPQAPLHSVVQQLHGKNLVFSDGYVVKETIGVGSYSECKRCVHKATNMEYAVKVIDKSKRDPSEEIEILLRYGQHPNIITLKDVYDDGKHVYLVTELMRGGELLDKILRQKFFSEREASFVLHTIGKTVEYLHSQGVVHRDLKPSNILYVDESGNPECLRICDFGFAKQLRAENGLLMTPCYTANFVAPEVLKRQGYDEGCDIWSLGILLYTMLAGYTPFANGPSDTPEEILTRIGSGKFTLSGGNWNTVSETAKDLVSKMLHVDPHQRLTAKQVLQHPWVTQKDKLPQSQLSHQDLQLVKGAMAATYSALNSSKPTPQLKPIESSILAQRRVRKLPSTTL
Chain of Tyrosine-protein kinase receptor UFO (Homo sapiens) (P30530 whole entry): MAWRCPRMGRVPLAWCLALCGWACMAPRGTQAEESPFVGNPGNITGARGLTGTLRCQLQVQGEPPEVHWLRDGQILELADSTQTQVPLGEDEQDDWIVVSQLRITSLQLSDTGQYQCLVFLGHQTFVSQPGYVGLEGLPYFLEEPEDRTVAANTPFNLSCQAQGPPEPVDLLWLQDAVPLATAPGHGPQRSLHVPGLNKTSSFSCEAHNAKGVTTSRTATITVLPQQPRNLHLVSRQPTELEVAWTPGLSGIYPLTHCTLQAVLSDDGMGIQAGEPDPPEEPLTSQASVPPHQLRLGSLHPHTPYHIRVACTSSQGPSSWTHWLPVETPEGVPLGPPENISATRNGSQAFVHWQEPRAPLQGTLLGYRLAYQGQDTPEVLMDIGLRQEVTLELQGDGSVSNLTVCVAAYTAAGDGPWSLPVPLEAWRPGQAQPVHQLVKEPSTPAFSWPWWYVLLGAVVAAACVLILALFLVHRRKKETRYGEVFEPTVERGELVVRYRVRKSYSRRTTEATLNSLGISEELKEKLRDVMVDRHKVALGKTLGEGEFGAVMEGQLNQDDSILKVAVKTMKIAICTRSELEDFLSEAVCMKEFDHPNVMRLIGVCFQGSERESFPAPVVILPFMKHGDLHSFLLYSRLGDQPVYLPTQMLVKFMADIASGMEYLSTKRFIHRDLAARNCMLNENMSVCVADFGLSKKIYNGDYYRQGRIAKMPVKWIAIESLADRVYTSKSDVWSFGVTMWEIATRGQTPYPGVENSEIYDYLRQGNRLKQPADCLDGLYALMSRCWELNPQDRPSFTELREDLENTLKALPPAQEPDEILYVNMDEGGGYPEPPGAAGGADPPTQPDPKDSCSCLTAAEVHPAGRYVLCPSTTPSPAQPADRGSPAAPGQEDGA
Chain of Dual specificity mitogen-activated protein kinase kinase 1 (Q02750 whole entry): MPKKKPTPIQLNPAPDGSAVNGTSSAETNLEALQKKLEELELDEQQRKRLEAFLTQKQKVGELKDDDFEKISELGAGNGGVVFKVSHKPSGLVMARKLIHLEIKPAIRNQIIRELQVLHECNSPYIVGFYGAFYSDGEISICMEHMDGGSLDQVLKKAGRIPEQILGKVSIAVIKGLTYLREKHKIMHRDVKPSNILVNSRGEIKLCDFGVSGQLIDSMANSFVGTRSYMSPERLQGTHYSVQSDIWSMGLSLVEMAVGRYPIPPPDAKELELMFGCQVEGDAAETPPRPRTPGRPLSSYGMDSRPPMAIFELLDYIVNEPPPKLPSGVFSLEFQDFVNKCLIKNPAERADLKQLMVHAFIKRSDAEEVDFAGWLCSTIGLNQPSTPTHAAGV
Chain of Calcium/calmodulin-dependent protein kinase type II subunit gamma (Q13555 whole entry, the tested form may be a part): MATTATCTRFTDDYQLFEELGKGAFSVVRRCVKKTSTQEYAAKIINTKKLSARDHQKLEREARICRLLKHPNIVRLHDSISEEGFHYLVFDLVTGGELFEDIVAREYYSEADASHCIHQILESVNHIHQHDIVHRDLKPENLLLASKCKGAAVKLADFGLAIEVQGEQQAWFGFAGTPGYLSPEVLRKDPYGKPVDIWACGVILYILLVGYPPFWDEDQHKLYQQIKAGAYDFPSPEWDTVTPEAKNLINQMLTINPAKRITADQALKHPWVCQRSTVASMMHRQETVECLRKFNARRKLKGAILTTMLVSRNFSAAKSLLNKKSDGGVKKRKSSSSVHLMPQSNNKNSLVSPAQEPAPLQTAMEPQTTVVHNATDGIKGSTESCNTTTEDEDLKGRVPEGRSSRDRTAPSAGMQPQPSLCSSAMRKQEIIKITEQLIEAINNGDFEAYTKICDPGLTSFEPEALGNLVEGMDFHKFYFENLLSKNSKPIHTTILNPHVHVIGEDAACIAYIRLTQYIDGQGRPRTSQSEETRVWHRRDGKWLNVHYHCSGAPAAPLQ
Chain of Cyclin-dependent kinase 10 (Q15131 whole entry): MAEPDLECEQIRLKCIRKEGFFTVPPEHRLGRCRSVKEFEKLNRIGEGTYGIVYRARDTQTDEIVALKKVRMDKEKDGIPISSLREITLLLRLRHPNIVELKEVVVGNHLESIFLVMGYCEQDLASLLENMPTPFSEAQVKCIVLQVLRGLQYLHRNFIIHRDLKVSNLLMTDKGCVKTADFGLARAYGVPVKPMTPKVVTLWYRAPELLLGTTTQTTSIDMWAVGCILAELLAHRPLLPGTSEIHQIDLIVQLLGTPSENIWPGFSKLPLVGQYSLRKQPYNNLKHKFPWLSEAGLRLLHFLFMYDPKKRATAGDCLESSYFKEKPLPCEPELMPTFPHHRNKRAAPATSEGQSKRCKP

## CCOc1cc(N2CCC(O)CC2)ccc1Nc1ncc2c(n1)N(C)c1ccccc1C(=O)N2C
[1]
  inhibition: 0.9%
[2]
  Activity: 3.3 g/dL
[3]
  inhibition: 13.9%
[4]
  IC50: > 50 µM
[5]
  inhibition: 21.2%
[6]
  inhibition: -2.5%
[7]
  inhibition: -7.5%
[8]
  inhibition: -0.4%
[9]
  inhibition: -5.1%
[10]
  inhibition: 17.9%
[11]
  inhibition: 0.8%
